Calls of active or inactive are those of the source. The calls are words filed in the database; no cut-off is given here.
What was measured:
3T3-L1 [1] = assay: Inhibition of ROS production in TNF-alpha-induced insulin resistant mouse 3T3L1 cells at 3 to 10 uM after 48 hrs in presence of nitric oxide scavenger C-PTIO by DCFH-DA dye-based fluorescence assay; format: functional, cell-based
3T3-L1 [2] = assay: Induction of GSH level in TNF-alpha-induced insulin resistant mouse 3T3L1 cells at 3 to 10 uM after 48 hrs; format: functional, cell-based
Outline: (§1)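 3T3-L1 preadipocytes were differentiated, and mature adipocytes made insulin resistant with TNF-α (4 ng/mL) daily for 4 days. Cells were then treated in triplicate for 48 h, with or without 20 μM C-PTIO. Lysate GSH, SOD and MDA were measured with kits. Three experiments, mean ± SD.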

3T3-L1 [3] = assay: Inhibition of MDA level in TNF-alpha-induced insulin resistant mouse 3T3L1 cells at 3 to 10 uM after 48 hrs; format: functional, cell-based
[4] = Metabolic stability in simulated gastric fluid at pH 1.5 measured after 6 hrs by HPLC analysis; format: ADME; conditions: read-out: Stability
Outline: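 Gastric fluid was 1% pepsin in water, pH 1.5. Intestinal fluid was 1% trypsin with 0.68% KH2PO4, pH 6.8. Compound (100 mM DMSO stock) was diluted 1:1000 into each, in triplicate. Incubation was at 37 °C for 0, 2, 4, 6, 16 or 24 h. Acetonitrile (3 volumes) stopped it, then HPLC at 254 nm.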

[5] = Metabolic stability in human liver microsomes after 1 hrs in presence of NADPH by HPLC analysis; format: ADME, Microsome; conditions: read-out: Stability
Outline: (§2)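 Compound (100 mM DMSO stock) was added in triplicate to 0.1 M phosphate buffer pH 7.4 with 3.3 mM MgCl2 and human liver microsomes, then preincubated 5 min at 37 °C. NADPH (1.3 mM stock) was added and incubation continued 0, 0.5, 1, 2 or 6 h. Acetonitrile quench, then HPLC at 254 nm.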

[6] = Metabolic stability in human liver microsomes after 2 hrs in presence of NADPH by HPLC analysis; format: ADME, Microsome; conditions: read-out: Stability; outline: as §2
Mus musculus = assay: Cardioprotective activity in db/db BKS.Cg-Dock7m +/+ Leprdb/J mouse assessed as decrease in serum TNF-alpha level at 27 umol/kg, po administered as daily dose via gavage treated for 18 days by ELISA; format: functional, organism-based
Outline: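 db/db mice were gavaged daily for 18 days in 0.5% CMC-Na, with vehicle-treated model and C57BL/6 control groups. Tail vein blood was collected and serum TNF-α and cTnI measured by commercial ELISA kits. Six individual experiments, mean ± SD, one-way ANOVA.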

Platelet [7] = assay: Antiplatelet activity in platelet rich plasma (unknown origin) assessed as inhibition of arachidonic acid-induced platelet aggregation at 0.05 mM relative to control; format: functional
Platelet [8] = assay: Antiplatelet activity in platelet rich plasma (unknown origin) assessed as inhibition of arachidonic acid-induced platelet aggregation at 0.2 mM relative to control; format: functional
Platelet [9] = assay: Antiplatelet activity in platelet rich plasma (unknown origin) assessed as inhibition of ADP-induced platelet aggregation at 0.8 mM relative to control; format: functional
Platelet [10] = assay: Antiplatelet activity in platelet rich plasma (unknown origin) assessed as inhibition of ADP-induced platelet aggregation at 3.2 mM relative to control; format: functional
[11] = Drug metabolism in Sprague-Dawley rat plasma after 0.5 hrs by HPLC analysis; format: ADME, cell-free; conditions: read-out: Drug metabolism
Outline: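 100 mM DMSO stock was diluted 1:1000 into SD rat plasma, in triplicate. Incubated with shaking at 37 °C for 0–24 h, then stopped with three volumes of acetonitrile and centrifuged.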

3T3-L1 [12] = assay: Inhibition of ROS production in TNF-alpha-induced insulin resistant mouse 3T3L1 cells at 10 uM after 48 hrs by DCFH-DA dye-based fluorescence assay; format: functional, cell-based
3T3-L1 [13] = assay: Inhibition of ROS production in TNF-alpha-induced insulin resistant mouse 3T3L1 cells at 10 uM after 48 hrs in presence of nitric oxide scavenger C-PTIO by DCFH-DA dye-based fluorescence assay; format: functional, cell-based
Platelet [14] = assay: Antiplatelet activity in platelet rich plasma (unknown origin) assessed as inhibition of arachidonic acid-induced platelet aggregation at 2 mM relative to control; format: functional
Platelet [15] = assay: Antiplatelet activity in platelet rich plasma (unknown origin) assessed as inhibition of ADP-induced platelet aggregation at 2 mM relative to control; format: functional
Platelet [16] = assay: Antiplatelet activity in platelet rich plasma (unknown origin) assessed as inhibition of ADP-induced platelet aggregation at 4 mM relative to control; format: functional
Platelet [17] = assay: Antiplatelet activity in platelet rich plasma (unknown origin) assessed as inhibition of ADP-induced platelet aggregation at 8 mM relative to control; format: functional
[18] = Toxicity in ICR mouse assessed mouse mortality at 5000 mg/kg, po administered as single dose via gavage treated on day 1 and measured daily up to 14 days; format: organism-based; conditions: in vivo, 336 h
Outline: (§3)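 Mice of both sexes, 7 weeks old, were randomized and given one oral gavage dose on day 1. Dose levels were 500, 1000, 2000, 3000, 4000 or 5000 mg/kg, or 2000, 4000 and 5000 mg/kg, with n = 10 per group. Behaviour, health and mortality were checked daily for 14 days, and total deaths were counted on day 14. LD50 was calculated with 95% confidence limits.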

[19] = Toxicity in ICR mouse assessed mouse mortality at 500 mg/kg, po administered as single dose via gavage treated on day 1 and measured daily up to 14 days; format: organism-based; conditions: in vivo, 336 h; outline: as §3
3T3-L1 [20] = assay: Inhibition of MDA level in TNF-alpha-induced insulin resistant mouse 3T3L1 cells 10 uM after 48 hrs; format: functional, cell-based; outline: as §1

In the case of CCN(CC)/[N+]([O-])=N/OCOC(=O)/C=C/c1ccc(OC(=O)OCN2C(=O)SC(Cc3ccc(OCCN(C)c4ccccn4)cc3)C2=O)c(OC)c1 (stereo unspecified), the inhibition (3T3-L1 [1]) is reported as “inactive”, the Activity (3T3-L1 [2]) is reported as “Active” and the inhibition (3T3-L1 [3]) is reported as “Active”. The remaining at 6 h [4] was 93.6%, the remaining at 1 h [5] was 89.9% and the remaining at 2 h [6] was 85.3%. The Activity (Mus musculus) was “Active”, the inhibition at 50 µM (Platelet [7]) was 9.2% and the inhibition at 200 µM (Platelet [8]) was 30.2%. The inhibition at 800 µM (Platelet [9]) was 26.2%, the inhibition at 3200 µM (Platelet [10]) was 57.3% and the metabolised at 0.5 h [11] was 23%.
With CN(CCOc1ccc(CC2SC(=O)NC2=O)cc1)c1ccccn1 (stereo unspecified) [ROSIGLITAZONE] the inhibition (3T3-L1 [12]) was “Active”, the inhibition (3T3-L1 [13]) was “inactive” and the inhibition at 2000 µM (Platelet [14]) was 28%. The inhibition at 2000 µM (Platelet [15]) was 25.3%, the inhibition at 4000 µM (Platelet [16]) was 43.1% and the inhibition at 8000 µM (Platelet [17]) was 64%. The Activity [18] was “Toxic”, the Activity [19] was “Non-Toxic” and the inhibition (3T3-L1 [20]) was “Active”.
